According to ChEMBL document CHEMBL2407011, “Novel 2-(2,4-dioxo-1,3-thiazolidin-5-yl)acetamides as antioxidant and/or anti-inflammatory compounds” (Eur J Med Chem, 2013):
Converted amounts (≈) assume the structure as drawn.

Columns and labels:
[1] = Antioxidant activity assessed as inhibition of lipid peroxidation activity after 15 mins by MDA assay; assay type: functional
Method in brief: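 Egg yolk diluted 1:1 in PBS (0.1 M, pH 7.45) served as substrate. Compound (50–300 µg/mL) was added with FeSO4 (25 mM stock) and incubated 15 min at 37 °C. Reaction stopped with 20% TCA plus 0.8% thiobarbituric acid, then heated 15 min at 100 °C. MDA adduct read at 532 nm; % inhibition versus control, EC50 from triplicates.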

[2] = Antioxidant activity assessed as superoxide radical scavenging activity after 5 mins by spectrophotometry; assay type: functional
Method in brief: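 Superoxide generated by PMS/NADH reducing NBT, in 16 mM Tris-HCl pH 8.0 with […], 50 µM NBT, 10 µM PMS and compound (5–180 µg/mL). After 5 min at room temperature, formazan read at 560 nm; % scavenging versus control, EC50 from triplicates.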

[3] = tested on: THP-1; experiment: Antiinflammatory activity in human THP1 cells assessed as inhibition of PMA-induced MCP-1 secretion preincubated for 1 hr prior PMA-challenge measured after 48 hrs by ELISA; assay type: functional, cell-based
Method in brief: (§1)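 THP1 cells at 2 x 10^5 cells/mL were pretreated 1 h with 5, 10 and 20 µM compound, then stimulated with 10 ng/mL PMA for 48 h. Supernatant IL-1β or MCP-1 was measured by ELISA at 450 nm (corrected at 570 nm) and quantified from a standard curve. Percent inhibition was taken versus control and IC50 derived, reported as mean ± SD of three independent experiments.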

[4] = Hemolysis of human erythrocytes after 30 mins by spectrophotometry; assay type: ADME, cell-based, Erythrocyte
Method in brief: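 Citrated human blood centrifuged (3,000 g, 10 min), erythrocytes washed in PBS pH 7.4 and made up as a 1.25% suspension. Suspension incubated with H2O2 (2.5 mM) and compound (50–300 µg/mL) 30 min at 37 °C, stopped on ice, centrifuged, read at 540 nm. Inhibition = (AH2O2 − Asample)/(AH2O2 − Anormal) × 100.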

[5] = tested on: THP-1; experiment: Antiinflammatory activity in human THP1 cells assessed as inhibition of PMA-induced IL-1beta secretion preincubated for 1 hr prior PMA-challenge measured after 48 hrs by ELISA; assay type: functional, cell-based; method in brief: as §1
[6] = Antioxidant activity assessed as DPPH scavenging activity after 30 mins by UV-visible spectrophotometry; assay type: functional
Method in brief: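 Methanolic compound solutions (5–180 µg/mL) mixed 1:1 by volume with 0.002% DPPH in methanol, shaken and kept in the dark 30 min. Absorbance read at 517 nm; % scavenging = (Acontrol − Asample)/Acontrol × 100. EC50 is the concentration scavenging 50% of radicals; mean of three experiments.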

[7] = tested on: THP-1; experiment: Antiinflammatory activity against PMA-stimulated human THP1 cells assessed as IL-1beta levels after 48 hrs by ELISA (reference value: 172 +/- 0.71 pg/ml); assay type: functional
[8] = tested on: THP-1; experiment: Antiinflammatory activity against PMA-stimulated human THP1 cells assessed as MCP-1 levels after 48 hrs by ELISA (reference value: 3521.63 +/- 79.78 pg/ml); assay type: functional
[9] = Homo sapiens, Erythrocyte, 0.5 h, read-out: EC50

Structure (SMILES) | EC50 [1] | EC50 [2] | IC50 [3] [µM] | IC50 [5] [µM] | EC50 [6] | EC50 ([4]; erythrocyte) | EC50 [4, 9] [µg/mL] | Activity [7] [pg/mL] | Activity [8] [pg/mL]
O=C(CC1SC(=O)NC1=O)Nc1nc(-c2ccccc2F)cs1 (stereo not given) | Not Active | Not Active | 16.7 | > 50 | 82.5 µg/mL (≈ 235 µM) | Not Active |  |  | 
CN1C(C(=O)Nc2ccccn2)=C(O)c2ccccc2S1(=O)=O [PIROXICAM] |  |  |  | 21.3 |  |  |  |  | 
O=C(CC1SC(=O)NC1=O)Nc1nc(-c2ccc(Br)cc2)cs1 (stereo not given) | Not Active | Not Active | 49.1 | 33.1 | 49.71 µg/mL (≈ 121 µM) | Not Active |  |  | 
O=c1cc(-c2ccc(O)c(O)c2)oc2cc(O)cc(O)c12 [LUTEOLIN] | 149.7 µg/mL (≈ 523 µM) | 31.01 µg/mL (≈ 108 µM) |  |  | 44.18 µg/mL (≈ 154 µM) |  | 107 (≈ 375 µM) |  | 
O=C(CC1SC(=O)NC1=O)Nc1nc2ccccc2s1 (stereo not given) | 149.7 µg/mL (≈ 487 µM) | 101.18 µg/mL (≈ 329 µM) | 20.8 | > 50 | 52.18 µg/mL (≈ 170 µM) |  | 107 (≈ 349 µM) |  | 
O=C1O[C@H]([C@@H](O)CO)C(O)=C1O [ASCORBIC ACID] | 139.97 µg/mL (≈ 795 µM) | 21.01 µg/mL (≈ 119 µM) |  |  | 40.28 µg/mL (≈ 229 µM) |  | 96.6 (≈ 549 µM) |  | 
O=C(CC1SC(=O)NC1=O)Nc1nc(-c2cccc(Cl)c2)cs1 (stereo not given) |  |  | 34.2 | 23.4 | Not Active |  |  |  | 
O=C(CC1SC(=O)NC1=O)Nc1nc(-c2ccc(F)cc2)cs1 (stereo not given) | Not Active | Not Active | 17.6 | > 50 | 52.69 µg/mL (≈ 150 µM) | Not Active |  |  | 
CCc1ccc(CCOc2ccc(CC3SC(=O)NC3=O)cc2)nc1 (stereo not given) [PIOGLITAZONE] |  |  | 18.8 | > 50 |  |  |  | 165 | 2588.33
O=C(CC1SC(=O)NC1=O)Nc1nc(-c2ccc(I)cc2)cs1 (stereo not given) |  |  | 31.7 | > 50 | Not Active | Not Active |  |  | 
CCOc1ccc2nc(NC(=O)CC3SC(=O)NC3=O)sc2c1 (stereo not given) | Not Active | Not Active | 63.1 | > 50 | 62.9 µg/mL (≈ 179 µM) | Not Active |  |  | 

Further lines, with some results ahead:

EC50 [1] | EC50 [2] | IC50 [3] [µM] | IC50 [5] [µM] | EC50 [6] | Structure (SMILES) | EC50 ([4]; erythrocyte) | EC50 [4, 9] [µg/mL] | Activity [7] [pg/mL] | Activity [8] [pg/mL]
 |  | 30.4 | 9.6 | Not Active | O=C(CC1SC(=O)NC1=O)Nc1nc(-c2ccccc2)cs1 (stereo not given) |  |  |  | 
131.79 µg/mL (≈ 363 µM) | 79.94 µg/mL (≈ 220 µM) | > 50 | 7.23 | 58.68 µg/mL (≈ 161 µM) | COc1ccccc1-c1csc(NC(=O)CC2SC(=O)NC2=O)n1 (stereo not given) |  | 96.6 (≈ 266 µM) |  | 
 |  | > 50 | 16.3 | Not Active | O=C(CC1SC(=O)NC1=O)Nc1nc(-c2ccc(Cl)cc2)cs1 (stereo not given) |  |  |  | 
Not Active | Not Active | 39.6 | 7.03 | 51.82 µg/mL (≈ 154 µM) | COc1ccc2nc(NC(=O)CC3SC(=O)NC3=O)sc2c1 (stereo not given) | Not Active |  |  | 
Not Active | Not Active | 20.3 | 6.83 | 39.76 µg/mL (≈ 113 µM) | O=C(CC1SC(=O)NC1=O)Nc1nc2ccc([N+](=O)[O-])cc2s1 (stereo not given) | Not Active |  |  | 
 |  | 18.8 | 7.66 | Not Active | Cc1ccccc1-c1csc(NC(=O)CC2SC(=O)NC2=O)n1 (stereo not given) |  |  |  | 
 | Not Active | 18.9 | 11.7 | 90.16 µg/mL (≈ 260 µM) | Cc1cccc(-c2csc(NC(=O)CC3SC(=O)NC3=O)n2)c1 (stereo not given) | Not Active |  |  | 
 |  | 26.5 | 18.2 | Not Active | O=C(CC1SC(=O)NC1=O)Nc1nc(-c2ccccc2Cl)cs1 (stereo not given) |  |  |  | 
